Series [1] can be described thus: Clearance in human hepatocytes assessed per million cells by LC-MS/MS analysis. The series is classed as ADME, cell-based, Hepatocyte. The procedure, abridged:
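Intrinsic clearance in primary human hepatocytes ([…] as printed) or mouse hepatocytes, compound 0.5–5 µM; quinidine or ketoconazole added to define CYP2D6/CYP3A4 contribution; LC-MS/MS analysis.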

Series [2] concerns Mus musculus. Put plainly: Suppression of blood glucose concentration in 0.3 to 4.5 mg/kg, ip GLP1(9-36)NH2-treated normoglycemic C57Bl/6J mouse at 30 mg/kg, po dosed 1 hrs before test by oral glucose-tolerance test. Format: functional, organism-based. The procedure, abridged:
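Male C57Bl/6J mice aged 10–11 weeks, n=6, fasted overnight. Rifampicin 60 mg/kg p.o. 2.5 h before the oGTT, compound p.o. 1 h before, GLP1(9-36)NH2 i.p. (0.3, 1, 3, 4.5 mg/kg) 15 min before. Glucose 2 g/kg orally. Tail-vein blood glucose by glucometer at 0, 15, 30, 60 and 90 min.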

Series [3] is described as follows: Oral bioavailability in Wistar rat at 10 mg/kg administered as single dose measured up to 24 hrs ESI-LC/MS-MS analysis. To be noted: in vivo. Format: ADME, organism-based. The procedure, abridged:
(§1)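 Single dose of compound: 3 mg/kg i.v. in solution (75% water : 25% of 75% Glycoferol/25% Cremophor) or 10 mg/kg p.o. as wet-milled suspension (0.6% methylcellulose, 0.5% Tween 80 in water); male Wistar rats n=3 per route, female C57Bl6 mice n=24 per route. Plasma sampled 0.25–24 h (p.o.), 0.083–24 h (i.v.); heparinized plasma, acetonitrile precipitation, ESI-LC/MS-MS (LOQ 1 ng/mL rat, 5 ng/mL mouse); noncompartmental analysis, linear trapezoidal.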

The test system of series [4] is Mus musculus. Put plainly: Suppression of blood glucose concentration in 4.5 mg/kg, ip GLP1(9-36)NH2-treated GLP-1R (-/-) C57Bl/6J mouse model at 30 mg/kg, po dosed 1 hrs before test and treated with 60 mg/kg, po OATP/MRP2 inhibitor rifampicin 2.5 hrs prior to oral glucose-tolerance test. Format: functional, organism-based. The procedure, abridged:
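GLP-1R-/- male mice aged 10 weeks, n=6, fasted overnight. Rifampicin 60 mg/kg p.o. 2.5 h before the oGTT, compound p.o. 1 h before, with or without GLP1(9-36)NH2 i.p. 15 min before. Glucose 2 g/kg orally. Tail-vein blood glucose by glucometer at 0, 15, 30, 60 and 90 min.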

Another series concerns the target T1, OATP1B3 (Homo sapiens, UniProt Q9NPD5).
T1 sequence (Q9NPD5 whole entry): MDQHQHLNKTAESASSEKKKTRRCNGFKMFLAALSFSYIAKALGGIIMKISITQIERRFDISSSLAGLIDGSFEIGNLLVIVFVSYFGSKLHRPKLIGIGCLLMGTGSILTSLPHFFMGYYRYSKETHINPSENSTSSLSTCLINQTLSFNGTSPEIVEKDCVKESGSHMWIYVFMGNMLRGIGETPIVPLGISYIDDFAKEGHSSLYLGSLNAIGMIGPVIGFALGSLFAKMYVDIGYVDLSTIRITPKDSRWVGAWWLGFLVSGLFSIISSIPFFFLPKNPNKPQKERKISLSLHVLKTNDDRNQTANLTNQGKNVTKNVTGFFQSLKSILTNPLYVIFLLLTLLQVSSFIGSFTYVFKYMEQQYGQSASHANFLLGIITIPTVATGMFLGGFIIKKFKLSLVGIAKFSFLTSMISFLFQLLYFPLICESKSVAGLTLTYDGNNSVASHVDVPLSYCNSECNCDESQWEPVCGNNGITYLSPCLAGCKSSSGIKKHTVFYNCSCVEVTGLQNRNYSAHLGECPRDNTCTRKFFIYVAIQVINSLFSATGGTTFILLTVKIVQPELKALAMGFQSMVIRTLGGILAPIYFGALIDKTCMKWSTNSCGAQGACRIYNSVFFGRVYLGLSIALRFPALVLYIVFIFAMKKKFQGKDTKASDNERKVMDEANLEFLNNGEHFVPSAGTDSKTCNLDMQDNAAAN
As to the kind of experiment: Substrate activity at human OATP1B3 expressed in HEK293 cells assessed as increase in compound uptake at 1 uM incubated up to 15 mins LC-MS/MS analysis relative to control relative to control. Format: ADME, cell-based. The settings on record: HEK293 cells expressing human OATP1B3, read-out: FC. The procedure, abridged:
(§2)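 HEK-TR cells overexpressing hOATP1B1 or hOATP1B3, run in parallel with control HEK-TR cells, seeded at 1 x 10⁵ cells/well one day before. Time-dependent uptake of 1 μM compound in HBSS at 37 °C, quadruplicates. Uptake stopped with ice-cold buffer, cells washed, lysed and quantified by LC-MS/MS. Uptake ratio calculated against the control cells.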

Series [5] can be described thus: Volume of distribution at steady state in Wistar rat at 3 mg/kg, iv administered as single dose treated 2 hrs after dosing with 40 mg/kg, po OATP/MRP2 inhibitor rifampicin and measured up to 24 hrs ESI-LC/MS-MS analysis. Format: ADME, organism-based. The settings on record: in vivo, read-out: Vdss.
Series [6] concerns the target T2, Solute carrier organic anion transporter family member 1B3 (Homo sapiens, UniProt Q9NPD5).
T2 sequence (Q9NPD5 whole entry): T1 sequence (Q9NPD5 whole entry)
Put plainly: Substrate activity at human OATP1B3 expressed in HEK293 cells assessed as increase in compound uptake at 1 uM LC-MS/MS analysis. The series is classed as ADME, cell-based. To be noted: hek293, 1 µM, TDE = time-dependent effect. Summed up: as §2

A short description of series [7]: Chemical stability in pH 7.4 buffer. Format: physicochemical.
The test system of series [8] is Mus musculus. Put plainly: Suppression of blood glucose concentration in ob/ob C57Bl/6J mouse model of T2DM at 30 mg/kg, po dosed 1 hrs before test and treated with 60 mg/kg, po OATP/MRP2 inhibitor rifampicin 2.5 hrs prior to oral glucose-tolerance test. The series is classed as functional, organism-based. Summed up:
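Male ob/ob mice aged 10–11 weeks, n=7, randomised on blood glucose and fasted overnight. Rifampicin 60 mg/kg p.o. 2.5 h before the oGTT, compound 30 mg/kg p.o. 1 h before, GLP1(9-36)NH2 i.p. 15 min before, each given as indicated. Glucose 2 g/kg orally. Tail-vein glucose by glucometer at 0, 15, 30, 60 and 90 min.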

A short description of series [9]: Lipophilicity, logD of the compound at pH 7.4 at 25 degC. The settings on record: buffer. The series is classed as physicochemical.
The nature of series [10]: Metabolic lability in human liver microsomes incubated up to 20 mins by LC-MS/MS analysis. For orientation: Liver microsomes are vesicles of endoplasmic reticulum, rich in cytochrome P450 enzymes.
For a further series, the species on record is Rattus norvegicus. As to the kind of experiment: Improvement in 10 nM GLP1(9-36)NH2-mediated glucose-stimulated insulin secretion in dispersed rat pancreatic islets at 10 uM incubated for 2 hrs by ELISA. Format: functional. The procedure, abridged:
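Dispersed islets from male Sprague Dawley rats (collagenase digestion, Histopaque purification, Accutase dispersal, cultured up to 4 days). Pre-incubated 1 h in Krebs-Ringer with 5.6 mM glucose, then 2 h at 37 °C with 15 mM glucose, ±10 nM GLP1(9-36)NH2, ±compound 10 µM, DMSO vehicle; insulin by HTRF ELISA as % of total, n-fold vs control; N≥9.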
For orientation: ELISA stands for enzyme-linked immunosorbent assay.

The nature of series [11]: Volume of distribution at steady state in Wistar rat at 3 mg/kg, iv administered as single dose measured up to 24 hrs ESI-LC/MS-MS analysis. The settings on record: in vivo.
The nature of series [12]: Oral bioavailability in C57Bl6 mouse at 10 mg/kg administered as single dose measured up to 24 hrs ESI-LC/MS-MS analysis. The series is classed as ADME, organism-based. To be noted: in vivo. The procedure, abridged: as §1

Activity calls are given as the source filed them. The calls are words filed in the database; no cut-off is given here.

A word on the bioavailability: it is dose-corrected exposure relative to a reference, in per cent. The term logD denotes lipophilicity at a set pH, counting ionised and neutral species. Read a low logD as a more hydrophilic compound. As usually defined, the Vdss is the apparent volume that relates the amount in the body to the concentration in plasma or blood. In [1], `CC(C)(C)OC(=O)n1c2c(c3ccccc31)C[C@H]1C(=O)N3C[C@@H](CC(=O)O)C[C@H]3[C@@H]2N1C(=O)CC1CCC(F)(F)CC1` registered a CLH of 0.184 mL/h/10^6 cells. Moreover, the Activity result in the series with Mus musculus [2] was “Dose-dependent effect”; in series [6], “Tde”. The bioavailability in [3] was found to be 9%; in [12], 7.2%. The outcome in the series on Mus musculus [4] and in the series with Mus musculus [8] was inactive. Moreover, the uptake ratio at 0.25 h, 1 µM on OATP1B3 lay in the range of 6 to 22. In [5], the Vd stood at 0.815 L/kg. In series [7], this molecule returned a Stability of 99%. In addition, the logD in series [9] amounted to 1.7. Further, the metabolized at 20 min in [10] is 20%. Further, the outcome in the series filed under Rattus norvegicus was Active. In addition, in series [11], the Vdss worked out at 2.29 L/kg.

The values above are taken from ChEMBL document CHEMBL4354813, “Design, Synthesis, and Pharmacological Evaluation of Potent Positive Allosteric Modulators of the Glucagon-like Peptide-1 Receptor (GLP-1R)” (J Med Chem, 2020).
